In brackets after ≈: the same amount, converted by molar mass.
Experiments:
[1] = test system: Staphylococcus aureus; experiment: Antibacterial activity against methicillin-resistant Staphylococcus aureus OM584 after 24 hrs by microdilution method; format: functional; conditions: OM584, 24 h
Summary of the method: (§1)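 Broth microdilution in Mueller-Hinton broth with 0.85% NaCl, inoculum about 10^5 CFU per 100 μL. Compounds were diluted in water from 25.6 mg/mL stocks to final 2-fold series of 0.062–128 μg/mL. Plates were incubated 24 h at 35 °C. MIC was the lowest concentration at which all triplicate wells were clear, from three independent determinations.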

[2] = test system: Staphylococcus aureus; experiment: Antibacterial activity against methicillin-resistant Staphylococcus aureus OM481 after 24 hrs by microdilution method; format: functional; conditions: OM481, 24 h; summary of the method: as §1
[3] = test system: Staphylococcus aureus; experiment: Antibacterial activity against methicillin-resistant Staphylococcus aureus N315 after 24 hrs by microdilution method; format: functional; conditions: N315, 24 h; summary of the method: as §1
[4] = Inhibition of Escherichia coli DNA topoisomerase 4 subunit ParC/DNA topoisomerase 4 subunit ParE-mediated decatenation of kDNA by densitometry
Summary of the method: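 Purchased E. coli topoIV kit enzyme, one unit with 200 ng kDNA, 37 °C, 30 min. Buffer: 50 mM HEPES-KOH pH 7.6, 5 mM magnesium acetate, 100 mM potassium glutamate, 10 mM DTT, 1 mM ATP, 40% glycerol. Gel on 1.0% agarose in TAE. IC50 of decatenation from densitometry by interpolation equation, at least three determinations.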

[5] = Inhibition of Staphylococcus aureus DNA Topoisomerase 4-mediated decatenation of kDNA after 30 mins by densitometry
Summary of the method: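 Purchased S. aureus topoIV, one unit with 200 ng kDNA, 37 °C, 30 min. Products resolved on 1.0% agarose in TAE. IC50 of decatenation from densitometry by interpolation equation, at least three determinations.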

[6] = test system: Enterococcus; experiment: Ratio MIC for vancomycin to compound for vancomycin-resistant Enterococcus FN-1; format: functional
[7] = test system: Staphylococcus aureus; experiment: Antibacterial activity against methicillin-susceptible Staphylococcus aureus 209P after 24 hrs by microdilution method; format: functional; summary of the method: as §1
[8] = test system: Staphylococcus aureus; experiment: Antibacterial activity against methicillin-resistant Staphylococcus aureus COL after 24 hrs by microdilution method; format: functional; summary of the method: as §1
[9] = test system: Escherichia coli; experiment: Antibacterial activity against Escherichia coli K-12 after 24 hrs by microdilution method; format: functional; conditions: K-12, 24 h
Summary of the method: (§2)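 Broth microdilution in Mueller-Hinton broth with 0.85% NaCl, inoculum about 10^5 CFU per 100 μL. Compounds diluted from 25.6 mg/mL stocks in water to 2-fold series, final 0.062–128 μg/mL. […] Three independent determinations.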

[10] = Inhibition of Escherichia coli DNA gyrase assessed as inhibition of pBR322 supercoiling by densitometry
Summary of the method: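 One unit of E. coli gyrase with 0.5 μg relaxed pBR322 DNA, 37 °C, 30 min. Stopped with sucrose/EDTA dye, run on 1.0% agarose in TAE. IC50 from densitometry via log-interpolation equation.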

[11] = test system: Enterococcus; experiment: Antibacterial activity against vancomycin resistant Enterococcus FN-1 after 24 hrs by microdilution method; format: functional; conditions: FN-1, 24 h; summary of the method: as §1
[12] = test system: Streptococcus pneumoniae; experiment: Antibacterial activity against Streptococcus pneumoniae R6 after 24 hrs by microdilution method; format: functional; conditions: R6, 24 h; summary of the method: as §2
[13] = test system: Enterococcus; experiment: Antibacterial activity against vancomycin resistant Enterococcus NCTC 12201 after 24 hrs by microdilution method; format: functional; conditions: NCTC 12201, 24 h; summary of the method: as §1
[14] = test system: Pseudomonas aeruginosa; experiment: Antibacterial activity against Pseudomonas aeruginosa PAO1 after 24 hrs by microdilution method; format: functional; conditions: PAO1, 24 h; summary of the method: as §2
[15] = test system: Staphylococcus aureus; experiment: Antibacterial activity against vancomycin-intermediate Staphylococcus aureus Mu50 after 24 hrs by microdilution method; format: functional; conditions: Mu50, 24 h; summary of the method: as §1
[16] = Intestinal absorption in Wistar rat at 1 mg/mL, injected into small intestine, measured after 1 hr by UV-spectrophotometric analysis; conditions: in situ, intestinal injection
[17] = test system: Mus musculus; experiment: Toxicity in iv dosed mouse assessed as incidence of mortality measured 14 days post dose; format: organism-based; conditions: in vivo, 336 h
Summary of the method: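 Male mice (n = 4), 15–30 g, given water only for 12 h beforehand. Dosed intravenously by tail vein in 50% PEG in saline at 10, 50 or 100 mg/kg/day for 4 days (total dose volume 20 mL/kg). Weight gain, mobility and mortality were observed up to 14 days.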

[18] = test system: Mus musculus; experiment: Toxicity in mouse at 100 mg/kg, iv administered for 4 days assessed as transient seizure like reaction measured after 1 day of compound administration; format: organism-based; parameters: dose 100 mg/kg, route intravenous; conditions: in vivo, 24 h
[19] = Ratio IC50 for Escherichia coli DNA topoisomerase 4 ParC/DNA topoisomerase 4 subunit ParE-mediated decatenation of kDNA to IC50 for Staphylococcus aureus DNA topoisomerase 4 subunit B-mediated decatenation of kDNA
[20] = test system: Mus musculus; experiment: Toxicity in mouse at 10 mg/kg, iv administered for 4 days measured after 14 days; format: organism-based; parameters: dose 10 mg/kg, route intravenous; conditions: in vivo, 336 h
[21] = test system: Mus musculus; experiment: Toxicity in mouse at 100 mg/kg, iv administered for 4 days assessed as transient seizure like reaction measured after 10 mins of compound administration; format: organism-based; parameters: dose 100 mg/kg, route intravenous; conditions: in vivo
[22] = test system: Mus musculus; experiment: Toxicity in mouse at 50 mg/kg, iv administered for 4 days measured after 14 days; format: organism-based; parameters: dose 50 mg/kg, route intravenous; conditions: in vivo, 336 h

| Compound | MIC [1] [µg/mL] | MIC [2] [µg/mL] | MIC [3] [µg/mL] | IC50 [4] [nM] | IC50 [5] [nM] | Ratio [6] | MIC [7] [µg/mL] | MIC [8] [µg/mL] | MIC [9] [µg/mL] | IC50 [10] [nM] | MIC [11] [µg/mL] | MIC [12] [µg/mL] | MIC [13] [µg/mL] | MIC [14] [µg/mL] | MIC [15] [µg/mL] | other results |
| --- | --- | --- | --- | --- | --- | --- | --- | --- | --- | --- | --- | --- | --- | --- | --- | --- |
| Cc1ccc(CCC(=O)Oc2cc(O)c3c(=O)c(OC(=O)CCc4ccc(C)cc4)c(-c4ccc(O)c(O)c4)oc3c2)cc1 | 32 (≈ 53.8 µM) | 32 (≈ 53.8 µM) | 32 (≈ 53.8 µM) | 8590 | 440 | 2 | 64 (≈ 108 µM) | 32 (≈ 53.8 µM) | 64 (≈ 108 µM) | 1660 | 64 (≈ 108 µM) | 32 (≈ 53.8 µM) | 64 (≈ 108 µM) | 64 (≈ 108 µM) | 16 (≈ 26.9 µM) | – |
| O=C(CCc1ccc(F)cc1)Oc1cc(O)c2c(=O)c(OC(=O)CCc3ccc(F)cc3)c(-c3ccc(O)c(O)c3)oc2c1 | 16 (≈ 26.6 µM) | 16 (≈ 26.6 µM) | 16 (≈ 26.6 µM) | 6760 | 290 | 2 | 64 (≈ 106 µM) | 32 (≈ 53.1 µM) | 64 (≈ 106 µM) | 720 | 64 (≈ 106 µM) | 32 (≈ 53.1 µM) | 32 (≈ 53.1 µM) | 64 (≈ 106 µM) | 32 (≈ 53.1 µM) | – |
| CC(=O)OC[C@H]1O[C@@H](Oc2cc(O)c3c(=O)c(O[C@@H]4O[C@H](COC(C)=O)[C@H](OC(C)=O)[C@H](OC(C)=O)[C@H]4OC(C)=O)c(-c4ccc(O)c(O)c4)oc3c2)[C@H](OC(C)=O)[C@@H](OC(C)=O)[C@H]1OC(C)=O | 128 (≈ 133 µM) | 128 (≈ 133 µM) | 128 (≈ 133 µM) | – | – | 2 | 128 (≈ 133 µM) | > 128 | > 128 | – | 64 (≈ 66.5 µM) | 128 (≈ 133 µM) | 64 (≈ 66.5 µM) | > 128 | 128 (≈ 133 µM) | – |
| O=C(CCc1ccc(F)cc1)OC[C@H]1O[C@@H](Oc2c(-c3ccc(O)c(O)c3)oc3cc(O)cc(O)c3c2=O)[C@H](OC(=O)CCc2ccc(F)cc2)[C@@H](O)[C@H]1O | 0.13 (≈ 0.17 µM) | 0.13 (≈ 0.17 µM) | 0.13 (≈ 0.17 µM) | 9160 | 220 | – | 0.13 (≈ 0.17 µM) | 0.5 (≈ 0.654 µM) | > 128 | 780 | 0.25 (≈ 0.327 µM) | 0.13 (≈ 0.17 µM) | 0.25 (≈ 0.327 µM) | > 128 | 0.5 (≈ 0.654 µM) | Fa at 1 h [16]: 76.6%; Activity [17]: Non-toxic; Activity [18]: Non-toxic; Ratio IC50 [19]: 40; Activity [20]: Non-toxic; Activity [21]: Toxic; Activity [22]: Non-toxic |
| O=C(Cc1ccc(F)cc1)OC[C@H]1O[C@@H](Oc2c(-c3ccc(O)c(O)c3)oc3cc(O)cc(O)c3c2=O)[C@H](OC(=O)Cc2ccc(F)cc2)[C@@H](O)[C@H]1O | 1 (≈ 1.36 µM) | 1 (≈ 1.36 µM) | 1 (≈ 1.36 µM) | 10200 | 460 | – | 1 (≈ 1.36 µM) | 8 (≈ 10.9 µM) | > 128 | 1050 | 0.5 (≈ 0.679 µM) | 1 (≈ 1.36 µM) | 0.5 (≈ 0.679 µM) | > 128 | 1 (≈ 1.36 µM) | – |
| CCOc1ccc(CCC(=O)OC[C@H]2O[C@@H](Oc3c(-c4ccc(O)c(O)c4)oc4cc(O)cc(O)c4c3=O)[C@H](OC(=O)CCc3ccc(OCC)cc3)[C@@H](O)[C@H]2O)cc1 | 4 (≈ 4.9 µM) | 4 (≈ 4.9 µM) | 2 (≈ 2.45 µM) | > 12000 | 2990 | – | 8 (≈ 9.79 µM) | 8 (≈ 9.79 µM) | > 128 | 5390 | 16 (≈ 19.6 µM) | 8 (≈ 9.79 µM) | 16 (≈ 19.6 µM) | > 128 | 8 (≈ 9.79 µM) | – |
| O=c1c(O[C@@H]2O[C@H](CO)[C@H](O)[C@H](O)[C@H]2O)c(-c2ccc(O)c(O)c2)oc2cc(O[C@@H]3O[C@H](CO)[C@H](O)[C@H](O)[C@H]3O)cc(O)c12 | > 128 | > 128 | > 128 | 5340 | 200 | – | > 128 | > 128 | 32 (≈ 51.1 µM) | 260 | > 128 | > 128 | > 128 | 32 (≈ 51.1 µM) | > 128 | – |
